According to ChEMBL document CHEMBL3739379, “Anti-Candida activity and cytotoxicity of a large library of new N-substituted-1,3-thiazolidin-4-one derivatives” (Eur J Med Chem, 2016):
≈ marks a conversion by molar mass, not a printed value.

Experiments:
Type in all cases: functional
[1] = system: Staphylococcus aureus; test: Antibacterial activity against Staphylococcus aureus after 18 to 22 hrs by broth microdilution method
Outline: (§1)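 Broth microdilution per NCCLS in Mueller-Hinton II broth; isolates subcultured for purity. Compounds dissolved in DMSO, serial dilutions 256 to 0.5 µg/mL; inoculum 10^5/mL. Controls: organism without compound, medium only. Incubation 18 to 22 h at 35 °C. MIC is the lowest concentration giving complete growth inhibition, read by unaided eye.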

[2] = system: Klebsiella oxytoca; test: Antibacterial activity against Klebsiella oxytoca after 18 to 22 hrs by broth microdilution method; outline: as §1
[3] = system: Nakaseomyces glabratus; test: Antifungal activity against Candida glabrata clinical isolate after 24 hrs by sabouraud dextrose broth based microdilution method
Outline: (§2)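 Clinical isolates identified by conventional methods and subcultured for purity. Broth microdilution per NCCLS in Sabouraud dextrose broth; compounds dissolved in DMSO and serially diluted; inoculum 10^3/mL. Controls: fungi without compound, medium only. Incubated 24 h at 37 °C. MIC is the lowest concentration with complete growth inhibition by unaided eye. Values are geometric means over isolates per species.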

[4] = system: Enterobacter sp.; test: Antibacterial activity against Enterobacter sp. after 18 to 22 hrs by broth microdilution method; outline: as §1
[5] = system: Candida tropicalis; test: Antifungal activity against Candida tropicalis clinical isolate after 24 hrs by sabouraud dextrose broth based microdilution method; outline: as §2
[6] = system: Escherichia coli; test: Antibacterial activity against Escherichia coli at after 18 to 22 hrs by broth microdilution method; outline: as §1
[7] = system: [Candida] sake; test: Antifungal activity against Candida sake clinical isolate after 24 hrs by sabouraud dextrose broth based microdilution method; settings: Fermentozyma sake; outline: as §2
[8] = system: Enterococcus faecalis; test: Antibacterial activity against […] faecalis after 18 to 22 hrs by broth microdilution method; outline: as §1
[9] = system: Candida albicans; test: Antifungal activity against Candida albicans clinical isolate after 24 hrs by sabouraud dextrose broth based microdilution method; outline: as §2
[10] = system: Candida parapsilosis; test: Antifungal activity against Candida parapsilosis clinical isolate after 24 hrs by sabouraud dextrose broth based microdilution method; settings: Lodderomyces parapsilosis; outline: as §2
[11] = system: Pichia kudriavzevii; test: Antifungal activity against Candida krusei clinical isolate after 24 hrs by sabouraud dextrose broth based microdilution method; outline: as §2
[12] = system: Proteus mirabilis; test: Antibacterial activity against Proteus mirabilis after 18 to 22 hrs by broth microdilution method; outline: as §1
[13] = system: Staphylococcus haemolyticus; test: Antibacterial activity against Staphylococcus haemolyticus after 18 to 22 hrs by broth microdilution method; outline: as §1
[14] = system: Staphylococcus warneri; test: Antibacterial activity against Staphylococcus warneri after 18 to 22 hrs by broth microdilution method; outline: as §1

| MIC [1] [µg/mL] | MIC [2] [µg/mL] | MIC [3] [µg/mL] | MIC [4] [µg/mL] | MIC [5] [µg/mL] | MIC [6] [µg/mL] | MIC [7] [µg/mL] | MIC [8] [µg/mL] | MIC [9] [µg/mL] | MIC [10] [µg/mL] | MIC [11] [µg/mL] | MIC [12] [µg/mL] | MIC [14] [µg/mL] | SMILES | MIC [13] [µg/mL] |
| --- | --- | --- | --- | --- | --- | --- | --- | --- | --- | --- | --- | --- | --- | --- |
| > 256 | > 256 | 2 (≈ 5.34 µM) | > 256 | 4 (≈ 10.7 µM) | > 256 | 8 (≈ 21.4 µM) | > 256 | 8 (≈ 21.4 µM) | 2 (≈ 5.34 µM) | 2 (≈ 5.34 µM) | > 256 | > 256 | C/C(=N\N=C1/SCC(=O)N1Cc1ccc([N+](=O)[O-])cc1)c1cccs1 | > 256 |
| > 256 | > 256 | 16 (≈ 45.5 µM) | > 256 | 128 (≈ 364 µM) | > 256 | 256 (≈ 728 µM) | > 256 | 2 (≈ 5.69 µM) | 64 (≈ 182 µM) | 256 (≈ 728 µM) | > 256 | > 256 | CC1CC/C(=N\N=C2/SCC(=O)N2Cc2cccc3ccccc23)C1 (stereo not given) | > 256 |
| > 256 | > 256 | 4 (≈ 13.1 µM) | > 256 | 2 (≈ 6.53 µM) | > 256 | 2 (≈ 6.53 µM) | > 256 | 4 (≈ 13.1 µM) | 2 (≈ 6.53 µM) | 2 (≈ 6.53 µM) | > 256 | > 256 | CC(C)=N/N=C1\SCC(=O)N1Cc1ccc([N+](=O)[O-])cc1 | > 256 |
| > 256 | > 256 | 8 (≈ 20.4 µM) | > 256 | 8 (≈ 20.4 µM) | > 256 | 8 (≈ 20.4 µM) | > 256 | 2 (≈ 5.1 µM) | 8 (≈ 20.4 µM) | 8 (≈ 20.4 µM) | > 256 | > 256 | C/C(=N\N=C1/SCC(=O)N1CN1C(=O)c2ccccc2C1=O)c1ccccc1 | > 256 |
| > 256 | > 256 | 2 (≈ 5.58 µM) | > 256 | 4 (≈ 11.2 µM) | > 256 | 4 (≈ 11.2 µM) | > 256 | 2 (≈ 5.58 µM) | 2 (≈ 5.58 µM) | 2 (≈ 5.58 µM) | > 256 | > 256 | CCC/C(C)=N/N=C1\SCC(=O)N1CN1C(=O)c2ccccc2C1=O | > 256 |
| > 256 | > 256 | 32 (≈ 86.9 µM) | > 256 | 2 (≈ 5.43 µM) | > 256 | 2 (≈ 5.43 µM) | > 256 | 4 (≈ 10.9 µM) | 4 (≈ 10.9 µM) | 8 (≈ 21.7 µM) | > 256 | > 256 | C/C(=N\N=C1/SCC(=O)N1Cc1ccc([N+](=O)[O-])cc1)c1ccccc1 | > 256 |
| > 256 | > 256 | 16 (≈ 44.4 µM) | > 256 | 32 (≈ 88.8 µM) | > 256 | 4 (≈ 11.1 µM) | > 256 | 32 (≈ 88.8 µM) | 8 (≈ 22.2 µM) | 8 (≈ 22.2 µM) | > 256 | > 256 | CC1CCC(=N/N=C2\SCC(=O)N2Cc2ccc([N+](=O)[O-])cc2)CC1 (stereo not given) | > 256 |
| > 256 | > 256 | 8 (≈ 21.1 µM) | > 256 | 2 (≈ 5.27 µM) | > 256 | 2 (≈ 5.27 µM) | > 256 | 2 (≈ 5.27 µM) | 16 (≈ 42.2 µM) | 16 (≈ 42.2 µM) | > 256 | > 256 | C/C(=N\N=C1/SCC(=O)N1Cc1cccc2ccccc12)c1cccs1 | > 256 |

More lines, now with the values behind:

| SMILES | MIC [1] [µg/mL] | MIC [2] [µg/mL] | MIC [3] [µg/mL] | MIC [4] [µg/mL] | MIC [5] [µg/mL] | MIC [6] [µg/mL] | MIC [7] [µg/mL] | MIC [8] [µg/mL] | MIC [9] [µg/mL] | MIC [10] [µg/mL] | MIC [11] [µg/mL] | MIC [12] [µg/mL] | MIC [14] [µg/mL] | MIC [13] [µg/mL] |
| --- | --- | --- | --- | --- | --- | --- | --- | --- | --- | --- | --- | --- | --- | --- |
| CCCC/C(CC)=N/N=C1\SCC(=O)N1CN1C(=O)c2ccccc2C1=O | > 256 | > 256 | 16 (≈ 41.4 µM) | > 256 | 2 (≈ 5.17 µM) | > 256 | 2 (≈ 5.17 µM) | > 256 | 4 (≈ 10.3 µM) | 8 (≈ 20.7 µM) | 32 (≈ 82.8 µM) | > 256 | > 256 | > 256 |
| CC1CCC/C1=N\N=C1/SCC(=O)N1Cc1ccc([N+](=O)[O-])cc1 (stereo not given) | > 256 | > 256 | 16 (≈ 46.2 µM) | > 256 | 2 (≈ 5.77 µM) | > 256 | 2 (≈ 5.77 µM) | > 256 | 4 (≈ 11.5 µM) | 8 (≈ 23.1 µM) | 2 (≈ 5.77 µM) | > 256 | > 256 | > 256 |
| CCC/C(C)=N/N=C1\SCC(=O)N1Cc1ccc([N+](=O)[O-])cc1 | > 256 | > 256 | 2 (≈ 5.98 µM) | > 256 | 64 (≈ 191 µM) | > 256 | 8 (≈ 23.9 µM) | > 256 | 2 (≈ 5.98 µM) | 16 (≈ 47.8 µM) | 16 (≈ 47.8 µM) | > 256 | > 256 | > 256 |
| CC1CCCC/C1=N\N=C1/SCC(=O)N1Cc1ccc([N+](=O)[O-])cc1 (stereo not given) | > 256 | > 256 | 32 (≈ 88.8 µM) | > 256 | 4 (≈ 11.1 µM) | > 256 | 4 (≈ 11.1 µM) | > 256 | 16 (≈ 44.4 µM) | 16 (≈ 44.4 µM) | 2 (≈ 5.55 µM) | > 256 | > 256 | > 256 |
| O=C1CS/C(=N\N=C\c2cccc3ccccc23)N1Cc1ccc([N+](=O)[O-])cc1 | > 256 | > 256 | 64 (≈ 158 µM) | > 256 | 16 (≈ 39.6 µM) | > 256 | 8 (≈ 19.8 µM) | > 256 | 256 (≈ 633 µM) | 8 (≈ 19.8 µM) | 8 (≈ 19.8 µM) | > 256 | > 256 | > 256 |
| C/C(=N\N=C1/SCC(=O)N1Cc1ccc([N+](=O)[O-])cc1)c1ccccn1 | > 256 | > 256 | 32 (≈ 86.6 µM) | > 256 | 4 (≈ 10.8 µM) | > 256 | 4 (≈ 10.8 µM) | > 256 | 4 (≈ 10.8 µM) | 4 (≈ 10.8 µM) | 32 (≈ 86.6 µM) | > 256 | > 256 | > 256 |
| C/C(=N\N=C1/SCC(=O)N1CN1C(=O)c2ccccc2C1=O)c1ccccn1 | > 256 | > 256 | 32 (≈ 81.3 µM) | > 256 | 2 (≈ 5.08 µM) | > 256 | 4 (≈ 10.2 µM) | > 256 | 2 (≈ 5.08 µM) | 4 (≈ 10.2 µM) | 32 (≈ 81.3 µM) | > 256 | > 256 | > 256 |
